Data on 20 compounds can be found in article PMC10373460 (ACS Omega, 2023).

Structures are written as SMILES. “Also recorded” adds a separate entry of the source.

Assay [1] has as its target α-glucosidase from S. cerevisiae E.C. 3.2.1.20 (Saccharomyces cerevisiae, UniProt P53341). Description: Inhibition of α-glucosidase activity in vitro. It is filed as biochemical. The conditions noted are these: for inhibition at 10 µM: read-out: %inhibition (10 μM).
Assay [2] concerns the target α-glucosidase (Saccharomyces cerevisiae, UniProt P53341). Kind of assay: Enzyme kinetic study. It is filed as biochemical. The settings on record: for inhibition mode: Lineweaver–Burk plots, Km increased, Vmax unaffected. An outline of the steps: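 S. cerevisiae α-glucosidase solution (0.1 U/mL) and pNPG substrate solution (1 mM) prepared in […] pH 6.9 phosphate buffer. Enzyme preincubated with test compound (DMSO stock) for 10 min at 37 °C, then substrate added for 20 min at 37 °C. Stopped with 1 M Na2CO3, read at 405 nm. Lineweaver–Burk plots at several inhibitor concentrations; Ki from secondary replot of slope versus concentration.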

α-glucosidase, sequence (P53341 whole entry): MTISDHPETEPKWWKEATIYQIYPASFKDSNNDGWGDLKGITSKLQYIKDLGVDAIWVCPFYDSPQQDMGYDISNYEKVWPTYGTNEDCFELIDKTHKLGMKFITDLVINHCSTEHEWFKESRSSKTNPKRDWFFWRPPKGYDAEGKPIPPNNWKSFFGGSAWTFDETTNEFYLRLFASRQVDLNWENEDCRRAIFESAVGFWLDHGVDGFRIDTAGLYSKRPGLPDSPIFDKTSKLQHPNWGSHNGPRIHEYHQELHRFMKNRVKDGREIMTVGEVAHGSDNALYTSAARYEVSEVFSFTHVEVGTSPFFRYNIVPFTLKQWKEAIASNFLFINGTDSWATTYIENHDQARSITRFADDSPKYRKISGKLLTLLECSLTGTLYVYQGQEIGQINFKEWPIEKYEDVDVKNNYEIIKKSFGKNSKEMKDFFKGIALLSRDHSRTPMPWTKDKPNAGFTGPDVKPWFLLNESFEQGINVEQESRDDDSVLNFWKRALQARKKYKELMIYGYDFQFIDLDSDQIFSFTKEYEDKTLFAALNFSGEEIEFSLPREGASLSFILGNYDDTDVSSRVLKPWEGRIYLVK
α-glucosidase from S. cerevisiae E.C. 3.2.1.20, sequence (P53341 whole entry): as above

The term IC50 denotes the point on the concentration scale where inhibition reaches its midpoint. `O=c1cc(O)c2ccccc2o1` [4-hydroxycoumarin] showed an IC50 in assay [1] of more than 200 µM.

`O=c1oc2ccccc2c(O)c1C(c1ccccc1)c1c(O)c2ccccc2oc1=O` [Compound 1, 3,3′-(Phenylmethylene)bis(4-hydroxy-2H-chromen-2-one)]: in assay [1], the IC50 is 30.8 ± 1.25 µM.

For the compound `O=c1oc2ccccc2c(O)c1C(c1ccccc1Cl)c1c(O)c2ccccc2oc1=O` [Compound 2, 3,3′-((2-Chlorophenyl)methylene)bis(4-hydroxy-2H-chromen-2-one)], the 50% inhibitory concentration (IC50) in assay [1] came out at 8.12 ± 0.59 µM.

Regarding `O=c1oc2ccccc2c(O)c1C(c1cccc(Cl)c1)c1c(O)c2ccccc2oc1=O` [Compound 3, 3,3′-((3-Chlorophenyl)methylene)bis(4-hydroxy-2H-chromen-2-one)], the IC50 in assay [1] is 6.06 ± 0.06 µM.

As for `O=c1oc2ccccc2c(O)c1C(c1ccc(Cl)cc1)c1c(O)c2ccccc2oc1=O` [Compound 4, 3,3′-((4-Chlorophenyl)methylene)bis(4-hydroxy-2H-chromen-2-one)], half-maximal inhibition in assay [1] (IC50) required 3.19 ± 0.41 µM. This IC50 is about 1.9-fold lower than that of the compound before.

For `O=c1oc2ccccc2c(O)c1C(c1ccc(F)cc1)c1c(O)c2ccccc2oc1=O` [Compound 5, 3,3′-((4-Fluorophenyl)methylene)bis(4-hydroxy-2H-chromen-2-one)], the IC50 in assay [1] is 12.31 ± 0.08 µM.

As for `O=c1oc2ccccc2c(O)c1C(c1ccc(Br)cc1)c1c(O)c2ccccc2oc1=O` [Compound 6, 3,3′-((4-Bromophenyl)methylene)bis(4-hydroxy-2H-chromen-2-one)], 2.95 ± 0.05 µM corresponded to half-maximal inhibition in assay [1] (IC50).

Compound `O=c1oc2ccccc2c(O)c1C(c1ccc(Cl)cc1Cl)c1c(O)c2ccccc2oc1=O` [Compound 7, 3,3′-((2,4-Dichlorophenyl)methylene)bis(4-hydroxy-2H-chromen-2-one)] had an IC50 in assay [1] of 3.15 ± 0.31 µM.

Turning to `O=c1oc2ccccc2c(O)c1C(c1ccc(Cl)c(Cl)c1)c1c(O)c2ccccc2oc1=O` [Compound 8, 3,3′-((3,4-Dichlorophenyl)methylene)bis(4-hydroxy-2H-chromen-2-one)], the IC50 in assay [1] amounted to 1.9 ± 0.14 µM.

Compound `O=c1oc2ccccc2c(O)c1C(c1cccc([N+](=O)[O-])c1)c1c(O)c2ccccc2oc1=O` [Compound 9, 3,3′-((3-Nitrophenyl)methylene)bis(4-hydroxy-2H-chromen-2-one)] gave an IC50 in assay [1] of 14.8 ± 0.32 µM. Against the preceding compound, the IC50 is about 7.8-fold higher.

Turning to `O=c1oc2ccccc2c(O)c1C(c1ccc(Br)c([N+](=O)[O-])c1)c1c(O)c2ccccc2oc1=O` [Compound 10, 3,3′-((4-Bromo-3-nitrophenyl)methylene)bis(4-hydroxy-2H-chromen-2-one)], half-maximal inhibition in assay [1] (IC50) was put at 3.41 ± 0.17 µM.

In the case of `O=c1oc2ccccc2c(O)c1C(c1ccc(F)c(Br)c1)c1c(O)c2ccccc2oc1=O` [Compound 11, 3,3′-((3-Bromo-4-fluorophenyl)methylene)bis(4-hydroxy-2H-chromen-2-one)], the IC50 in assay [1] stood at 2.89 ± 0.25 µM.

As to `O=c1oc2ccccc2c(O)c1C(c1ccc(O)c(Br)c1)c1c(O)c2ccccc2oc1=O` [Compound 12, 3,3′-((3-Bromo-4-hydroxyphenyl)methylene)bis(4-hydroxy-2H-chromen-2-one)], the IC50 in assay [1] is 4.15 ± 0.06 µM.

On to `COc1ccc(C(c2c(O)c3ccccc3oc2=O)c2c(O)c3ccccc3oc2=O)cc1Br` [Compound 13, 3,3′-((3-Bromo-4-methoxyphenyl)methylene)bis(4-hydroxy-2H-chromen-2-one)], for which the IC50 in assay [1] amounted to 3.8 ± 0.05 µM. This IC50 and that of the compound before are within 1.5-fold of each other.

`O=c1oc2ccccc2c(O)c1C(c1cc(Br)c(O)c(Br)c1)c1c(O)c2ccccc2oc1=O` [Compound 14, 3,3′-((3,5-Dibromo-4-hydroxyphenyl)methylene)bis(4-hydroxy-2H-chromen-2-one)] displayed an IC50 in assay [1] of 2.38 ± 0.24 µM.

`COc1cc(C(c2c(O)c3ccccc3oc2=O)c2c(O)c3ccccc3oc2=O)ccc1O` [Compound 15, 3,3′-((4-Hydroxy-3-methoxyphenyl)methylene)bis(4-hydroxy-2H-chromen-2-one)] displayed an IC50 in assay [1] of 15.2 ± 0.45 µM.

Turning to `COc1cc(C(c2c(O)c3ccccc3oc2=O)c2c(O)c3ccccc3oc2=O)cc(Br)c1O` [Compound 16, 3,3′-((3-Bromo-4-hydroxy-5-methoxyphenyl)methylene)bis(4-hydroxy-2H-chromen-2-one)], in assay [1], half-maximal inhibition (IC50) was put at 5.1 ± 0.18 µM.

Broadly, the Ki is a measure of affinity in units of concentration, obtained from inhibition or displacement. In general, inhibition refers to how much of the control response was suppressed. For the compound `COc1c(Br)cc(C(c2c(O)c3ccccc3oc2=O)c2c(O)c3ccccc3oc2=O)cc1Br` [Compound 17, 3,3′-((3,5-Dibromo-4-methoxyphenyl)methylene)bis(4-hydroxy-2H-chromen-2-one)], the Ki in assay [2] was found to be 4.81 µM. Besides, the inhibition at 10 µM in assay [1] was 99.77 ± 0.49%.

As to `CCCCOc1c(Br)cc(C(c2c(O)c3ccccc3oc2=O)c2c(O)c3ccccc3oc2=O)cc1Br` [Compound 18, 3,3′-((3,5-Dibromo-4-butoxyphenyl)methylene)bis(4-hydroxy-2H-chromen-2-one)], in assay [2], the affinity, expressed as Ki, was 3.93 µM and the inhibition mode entry was “competitive inhibition; also recorded: competitive binding mode”. Moreover, in assay [1], the inhibition at 10 µM was found to be 99.67 ± 0.42%.

`CCCCCCCCOc1c(Br)cc(C(c2c(O)c3ccccc3oc2=O)c2c(O)c3ccccc3oc2=O)cc1Br` [Compound 19, 3,3′-((3,5-Dibromo-4-(octyloxy)phenyl)methylene)bis(4-hydroxy-2H-chromen-2-one)]: in assay [2], the Ki came to 1.8 µM and the inhibition mode result is listed as “competitive inhibition”. In addition, the inhibition at 10 µM in assay [1] was 98.95 ± 0.26%.
